The test system of data set [1] is H9c2. In words: Induction of membrane potential in rat H9c2 cells after 50 to 650 secs by FLIPR assay. In kind it is cell-based. The essentials: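 H9c2 cells seeded at 1 × 10^5 cells/well and grown to confluency. Switched to HBSS with 20 mM HEPES and loaded with blue membrane-potential dye for 30 min at 37 °C. Compounds freshly prepared in HBSS/HEPES were added and fluorescence was read on FLIPR. ΔF/F0 taken as peak change over initial intensity. Means ± SD, three independent experiments.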

The subject of data set [2] is H9c2. In words: Increase in intracellular calcium levels in rat H9c2 at 80 uM after 30 to 430 secs by FLIPR assay. The format is ADME, cell-based. To be noted: h9c2, 80 µM. The essentials:
(§1)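 H9c2 cells seeded at 1 × 10^5 cells/well and grown to confluency. Medium replaced by HBSS with 20 mM HEPES, then loaded with calcium-sensitive dye (Calcium 6 kit) for 2 h at 37 °C. Compounds freshly prepared in HBSS/HEPES were added and fluorescence was read on FLIPR. ΔF/F0 taken as peak amplitude change over initial intensity. Means ± SD, three independent experiments.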
Background: A change in cytosolic calcium serves as a functional read-out for many receptors and channels.

For data set [3], the system named is H9c2. In words: Cytotoxicity against rat H9c2 cells assessed as reduction in cell viability after 24 hrs by MTT assay. In kind it is cell-based. The note with it: H9c2, 24 h. The essentials:
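H9c2 cells cultured in DMEM with 10% FBS, penicillin/streptomycin/glutamine at 37 °C, 5% CO2. Seeded 1 × 10^5 cells/well, grown 24 h, then exposed to compounds for 24 h. The compounds came from 80 mM DMSO stocks diluted in complete medium to a series of concentrations. MTT added for 4 h, formazan dissolved in DMSO, OD read at 490 nm. Inhibition % taken against a cell-free medium blank. At least three experiments.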

For data set [4], the system named is H9c2. The data set is described as follows: Disruption of mitochondrial membrane potential in rat H9c2 cells at 40 uM after 24 hrs by rhodamine 123 staining-based assay. The format is ADME, cell-based. The note with it: h9c2, 24 h. The essentials:
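H9c2 cells in imaging plates exposed 24 h, PBS-washed and stained 30 min with rhodamine 123. Then fixed in 4% paraformaldehyde 15 min and counterstained with DAPI 20 min. Rh123 intensity quantified by high-content imaging on In Cell Analyzer 6000. Means ± SD, three independent experiments.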

For data set [5], the system named is H9c2. The data set is described as follows: Induction of apoptosis in rat H9c2 cells at 40 uM after 24 hrs by DAPI/annexin V-FITC/PI double staining-based assay. The note with it: h9c2, 24 h. In kind it is cell-based. The essentials: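 H9c2 cells in imaging plates exposed 24 h, PBS-washed, stained 30 min with annexin V-FITC and PI. Then fixed in 4% paraformaldehyde 15 min and DAPI-labelled 20 min. High-content imaging on In Cell Analyzer 6000 quantified nuclear size and annexin V-FITC and PI intensities. Means ± SD, three independent experiments.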

The subject of data set [6] is H9c2. In words: Increase in intracellular calcium levels in rat H9c2 after 30 to 430 secs by FLIPR assay. The format is ADME, cell-based. A digest of the protocol: as §1

As a reminder, the IC50 is the concentration that gives 50% inhibition. `CCCCO[C@]12[C@H]3[C@@H](OC(=O)c4ccccc4)[C@](O)(C[C@H]3[C@@]34[C@@H](OC)C[C@@H](O)[C@@]5(COC)CN(CC)[C@H]3[C@@H]1[C@H](OC)[C@H]54)[C@@H](OC)[C@@H]2O`: the Activity entry in data set [1] is given as “Dose-dependent effect”; in data set [2], “Toxic”. For the same molecule, in data set [3], the IC50 is 21.2 µM.
On to `CCN1C[C@]2(COC)CC[C@H](OC)[C@@]34[C@@H]5C[C@@H]6[C@@H](OC)[C@H](O)[C@@](OC)([C@H]5[C@H]6OC(=O)c5ccccc5)[C@@H](C[C@H]23)[C@H]14`, for which the IC50 in data set [3] is > 100 µM.
On the same count and under the same terms, the figure for `COC[C@]12CN(C)[C@H]3[C@@H]4[C@H](OC)[C@H]1[C@@]3([C@@H](OC)C[C@H]2O)[C@@H]1C[C@@]2(O)[C@H](OC(=O)c3ccccc3)[C@@H]1[C@]4(OC(=O)c1ccccc1)[C@@H](O)[C@@H]2OC` is 12.9 µM; for `CCN1C[C@]2(COC)CC[C@H](OC)[C@@]34[C@@H]5C[C@@]6(O)[C@H](OC(=O)c7ccccc7)[C@@H]5[C@@](OC)([C@@H]([C@H](OC)[C@H]23)[C@H]14)[C@@H](O)[C@@H]6OC` it is 95.6 µM.
Take `CCCCO[C@]12[C@H]3[C@@H](OC(=O)c4ccccc4)[C@](O)(C[C@H]3[C@@]34[C@@H](OC)CC[C@@]5(COC)CN(CC)[C@H]3[C@@H]1[C@H](OC)[C@H]54)[C@@H](OC)[C@@H]2O`: the Activity result is on record as “Dose-dependent effect” in data set [1], “Toxic” in data set [2], “Toxic” in data set [4] and “Toxic” in data set [5]. Further, the IC50 in data set [3] was determined as 19.2 µM.
Regarding `COC[C@@]12CC[C@H](OC)[C@@]34[C@@H]5C[C@@]6(O)[C@H](OC(=O)c7ccccc7)[C@@H]5[C@@](OC(C)=O)([C@@H]([C@H](OC)[C@H]13)[C@@H]4N(C)C2)[C@@H](O)[C@@H]6OC`, the Activity entry is given as “Toxic” in data set [6], “Toxic” in data set [4] and “Non-Toxic” in data set [5].
`CCN1C[C@]2(COC)CC[C@H](OC)[C@@]34[C@@H]5C[C@@]6(O)[C@H](OC(=O)c7ccccc7)[C@@H]5[C@](OC)([C@@H](O)[C@@H]6OC)[C@@H](C[C@H]23)[C@H]14`: the IC50 in data set [3] was > 100 µM.
For `C=C1[C@@H](O)[C@@]23C[C@H]4[C@@H]5[C@@]6(C)CCC[C@@]57[C@@H]2C[C@@H]1[C@H](O)[C@@H]3[C@H]7N4[C@H]6O`, the IC50 in data set [3] was > 100 µM.
Consider `COC[C@]12CN(C)[C@H]3[C@@H]4[C@H](OC)[C@H]1[C@@]3([C@@H](OC)C[C@H]2O)[C@]1(O)C[C@@]2(O)[C@H](OC(=O)c3ccccc3)[C@@H]1[C@]4(OC(=O)c1ccccc1)[C@@H](O)[C@@H]2OC`, for which, in data set [3], the IC50 was > 100 µM.
Turning to `COC[C@]12CN(C)[C@H]3[C@@H]4[C@H](OC)[C@H]1[C@@]3([C@@H](OC)C[C@H]2O)[C@@H]1C[C@@]2(O)[C@H](OC(=O)c3ccccc3)[C@@H]1[C@]4(OC(C)=O)[C@@H](O)[C@@H]2OC`, the values for the Activity result in data set [6], in data set [4] and in data set [5] were “Toxic”, “Toxic” and “Non-Toxic”, respectively.
For the molecule `COC[C@@]12CC[C@H](OC)[C@@]34[C@@H]5C[C@@]6(O)[C@H](OC(=O)c7ccccc7)[C@@H]5[C@@](OC(=O)c5ccccc5)([C@@H]([C@H](OC)[C@H]13)[C@@H]4N(C)C2)[C@@H](O)[C@@H]6OC`, the half-inhibitory concentration (IC50) in data set [3] was 44.3 µM.
For the molecule `CCCCO[C@]12[C@H]3[C@@H](OC(=O)c4ccccc4)[C@](O)(C[C@H]3[C@@]34[C@@H](OC)C[C@@H](O)[C@@]5(COC)CN(C)[C@H]3[C@@H]1[C@H](OC)[C@H]54)[C@@H](OC)[C@@H]2O`, the Activity result in data set [4] and in data set [5] was “Toxic” each time. The IC50 in data set [3] was determined as 27 µM.
With `C=C1[C@@H](O)[C@@]23C[C@H]4[C@@H]5[C@@]6(C)CCC[C@@]57[C@@H]2C[C@@H]1[C@H](OC(C)=O)[C@@H]3[C@H]7N4[C@H]6O`, the concentration for half-maximal inhibition (IC50) in data set [3] is > 100 µM.
For the molecule `CCN1C[C@]2(COC)[C@H](O)C[C@H](OC)[C@@]34[C@@H]5C[C@@]6(O)[C@H](OC(=O)c7ccccc7)[C@@H]5[C@@](OC)([C@@H]([C@H](OC)[C@H]23)[C@H]14)[C@@H](O)[C@@H]6OC`, the IC50 in data set [3] turned out to be 68.4 µM.
Regarding `CCN1C[C@]2(COC)[C@H](O)C[C@H](OC)[C@]34[C@@H]1[C@H]([C@H](OC)[C@H]23)[C@]1(OC(=O)c2ccccc2)[C@H]2[C@@H](OC(=O)c3ccccc3)[C@](O)(C[C@]24O)[C@@H](OC)[C@@H]1O`, the IC50 in data set [3] was > 100 µM.

Values taken from ChEMBL document CHEMBL4480456, “Potentially Cardiotoxic Diterpenoid Alkaloids from the Roots of Aconitum carmichaelii” (J Nat Prod, 2019).
